Experiment [1] concerns the target T1, Aldo-keto reductase family 1 member B1 (Rattus norvegicus, UniProt P07943). The experiment in a line: Inhibition of rat lens ALR2 using D,L-glyceraldehyde as substrate incubated for 1 min and measured up to 4 mins using 1% DMSO-dissolved compound by spectrophotometric analysis. In a few lines:
(§1)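 ALR2 purified from lenses of male Wistar rats (8–9 weeks, 200–230 g); in vitro reduction of D,L-glyceraldehyde (5.0 mM) monitored. Solvent was water or 1% DMSO. Same enzyme batch throughout. IC50 is the mean of two measurements or mean ± SD of at least three.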

Experiment [2] addresses T1, Aldo-keto reductase family 1 member B1. The experiment in a line: Inhibition of rat lens ALR2 using D,L-glyceraldehyde as substrate incubated for 1 min and measured up to 4 mins using H2O-dissolved compound by spectrophotometric analysis. In short, it runs like this: as §1
Experiment [3] in a line: Inhibition of rat kidney ALR1 using sodium D-glucuronate as substrate incubated for 1 min and measured up to 4 mins using H2O-dissolved compound by spectrophotometric analysis. In a few lines:
(§2)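 ALR1 purified from kidneys of male Wistar rats (8–9 weeks, 200–230 g); reduction of D-glucuronate monitored. Inhibitor dissolved in water. I (%) is inhibition at 100 μM inhibitor. Same enzyme batch throughout. Values are means of two measurements or mean ± SD of at least three.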

The species entered for experiment [4] is Rattus norvegicus. The experiment in a line: Selectivity index, ratio of IC50 for rat kidney ALR1 using sodium D-glucuronate as substrate incubated for 1 min and measured up to 4 mins using H2O-dissolved compound to IC50 for rat lens ALR2 using D,L-glyceraldehyde as substrate incubated for 1 min and measured up to 4 mins using H2O-dissolved compound. In a few lines:
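Selectivity factor computed as IC50(ALR1, rat kidney, D-glucuronate) divided by IC50(ALR2, rat lens, D,L-glyceraldehyde), both measured with compounds in water.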

A short description of experiment [5]: Antioxidant activity assessed as DPPH radical scavenging activity by measuring reduction in absorbance at 200 uM after 30 mins (reference value: 0.013 +/- 0.012). It counts as functional. In a few lines: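 Stable DPPH radical, 50 μM in ethanol, incubated without (blank) or with test compound at 200 μM; absorbance decline at 518 nm read after the initial 30-min interval. Mean ± SD of at least three measurements.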

For experiment [6], the species on record is Rattus norvegicus. The experiment in a line: Inhibition of rat kidney ALR1 at 100 uM using sodium D-glucuronate as substrate incubated for 1 min and measured up to 4 mins using H2O-dissolved compound by spectrophotometric analysis relative to control. In short, it runs like this: as §2
For experiment [7], the target named is Aldo-keto reductase family 1 member B1 (Homo sapiens, UniProt P15121). The experiment in a line: Inhibition of human AKR1B1 expressed in Escherichia coli using D,L-glyceraldehyde as substrate incubated for 1 min and measured up to 4 mins using by spectrophotometric analysis.
The target of experiment [8] is Aldo-keto reductase family 1 member B1 (Rattus norvegicus) (UniProt P07943). The experiment in a line: Inhibition of ALR2 in rat lens assessed as reduction in sorbitol accumulation preincubated for 30 mins followed by D-glucose addition and measured after 3 hrs by resazurin based fluorescence analysis. In short, it runs like this:
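Isolated eye lenses from female Wistar rats (9–10 weeks, 210–250 g) incubated with 50 mM glucose, alongside glucose-free and glucose-only controls. Inhibitor at 1, 10, 50 and 100 μM; lens sorbitol measured. Mean ± SEM of at least five independent incubations.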
Background: Resazurin is reduced to fluorescent resorufin, in cell work by metabolically active cells.

The target in experiment [9] is Aldo-keto reductase family 1 member B10 (Homo sapiens, UniProt O60218). The experiment in a line: Inhibition of human AKR1B10 using D,L-glyceraldehyde as substrate incubated for 1 min and measured up to 4 mins using by spectrophotometric analysis. In short, it runs like this:
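Human recombinant AKR1B10 at 10 μg/mL protein with 5 mM DL-glyceraldehyde substrate and 0.12 mM NADPH cofactor. Run without DMSO. IC50 is mean ± SD of at least three measurements.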

The target in experiment [10] is T1, Aldo-keto reductase family 1 member B1. The experiment in a line: Inhibition of rat lens ALR2 using methylglyoxal as substrate incubated for 1 min and measured up to 4 mins by spectrophotometric analysis. In short, it runs like this: (§3)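 Rat lens ALR2 with methylglyoxal (0.5 mM), 4-hydroxynonenal (0.5 mM) or GS-HNE (1.0 mM). IC50 is mean ± SD of at least three measurements.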

Experiment [11] has the same target. The experiment in a line: Inhibition of rat lens ALR2 using 4-hydroxynonenal as substrate incubated for 1 min and measured up to 4 mins by spectrophotometric analysis. In a few lines:
as §3

Experiment [12] has the same target. The experiment in a line: Inhibition of rat lens ALR2 using 4-hydroxynonenal glutathione as substrate incubated for 1 min and measured up to 4 mins by spectrophotometric analysis. In a few lines:
as §3

The target in experiment [13] is T2, Sorbitol dehydrogenase (Ovis aries) (UniProt P07846).
T2 sequence (whole entry): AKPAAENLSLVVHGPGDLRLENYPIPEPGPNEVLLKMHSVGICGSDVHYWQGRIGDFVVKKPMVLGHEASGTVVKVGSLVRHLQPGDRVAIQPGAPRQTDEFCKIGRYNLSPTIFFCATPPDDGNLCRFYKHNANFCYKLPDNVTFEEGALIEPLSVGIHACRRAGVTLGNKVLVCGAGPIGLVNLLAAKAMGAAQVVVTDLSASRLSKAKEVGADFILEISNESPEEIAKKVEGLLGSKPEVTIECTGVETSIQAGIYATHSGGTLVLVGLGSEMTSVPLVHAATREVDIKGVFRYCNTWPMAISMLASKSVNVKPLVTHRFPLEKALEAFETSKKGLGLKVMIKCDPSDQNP
The experiment in a line: Inhibition of sheep liver sorbitol dehydrogenase at 100 uM using sorbitol as substrate measured for 4 mins in presence of NAD+ by spectrophotometric analysis relative to control.

The species named for experiment [14] is Homo sapiens. The experiment in a line: Selectivity index, ratio of IC50 for human AKR1B10 to IC50 for human AKR1B1 expressed in Escherichia coli. In a few lines: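 Ratio of IC50s against recombinant human AKR1B10 and AKR1B1, each measured without DMSO as inhibition of DL-glyceraldehyde reduction. AKR1B10 used 5 mM substrate, 0.12 mM nicotinamide adenine dinucleotide phosphate cofactor and 10 μg/mL protein. AKR1B1 used the rat-lens ALR2 assay conditions at 5 μg/mL protein. IC50s are mean ± SD of at least three measurements.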

The structures appear in SMILES notation.

Chain of Aldo-keto reductase family 1 member B10 (O60218 whole entry): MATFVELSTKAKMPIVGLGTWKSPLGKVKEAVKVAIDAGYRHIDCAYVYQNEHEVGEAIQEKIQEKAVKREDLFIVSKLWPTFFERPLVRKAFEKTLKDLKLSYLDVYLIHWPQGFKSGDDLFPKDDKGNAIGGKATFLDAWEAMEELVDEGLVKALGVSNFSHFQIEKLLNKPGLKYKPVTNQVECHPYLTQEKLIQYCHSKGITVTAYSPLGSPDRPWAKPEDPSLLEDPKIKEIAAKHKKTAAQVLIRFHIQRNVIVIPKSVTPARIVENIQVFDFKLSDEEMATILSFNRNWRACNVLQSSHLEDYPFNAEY

In general, IC50 refers to the midpoint of a concentration-inhibition curve. A lower IC50 goes with higher potency. On to `O=C(O)Cn1nc2c3ccccc3n(CC(=O)O)c2nc1=O`, for which the IC50 in [1] is 233 nM; in experiment [2] it was 120 nM; in experiment [3], 20200 nM. Also, in experiment [4], the Ratio IC50 was 168.
Consider `COc1ccc2[nH]cc(CCNC(C)=O)c2c1`, for which the Reduction in absorbance at 518 nm (DPPH) in [5] was 0.022.
A word on the inhibition: it is the relative decrease from the control value, in per cent. On to `O=C(O)Cn1c2ccccc2c2n[nH]c(=O)nc21`, for which the IC50 in experiment [1] was 51 nM; in experiment [2] it was 42 nM; in [3], greater than 100000 nM; in [7], 66 nM; in experiment [9], 56200 nM; in [10] it was 40 nM. The figures for the IC50 in experiment [11] and in experiment [12] were 216 nM and 292 nM, respectively. In addition, the inhibition in experiment [6] was 24%; in experiment [8] it was “Dose-dependent effect”; in experiment [13] it was 0.9%. In addition, the Ratio IC50 in experiment [4] is greater than 2380; in [14], greater than 850. Moreover, the Reduction in absorbance at 518 nm (DPPH) in experiment [5] came out at 0.057.
As for `COCn1nc2c3ccccc3n(CC(=O)O)c2nc1=O`, the IC50 in experiment [1] was 118 nM; in experiment [2] it was 85 nM; in experiment [3], greater than 100000 nM. The molecule further had an inhibition in experiment [6] of 13.4%. Moreover, the Ratio IC50 in experiment [4] was greater than 1180. For the same molecule, the Reduction in absorbance at 518 nm (DPPH) in [5] was found to be 0.042.
`O=C(O)Cn1c2ccccc2c2nn(Cc3ccccc3)c(=O)nc21`: the IC50 in experiment [1] is 787 nM; in experiment [2], 434 nM; in experiment [3] it was greater than 100000 nM. This molecule had an inhibition in experiment [6] of 37.8%. Moreover, in [4], the Ratio IC50 was greater than 230.
Take `O=C(O)Cn1c2ccccc2c2nnc(S)nc21`: the 50% inhibitory concentration (IC50) in experiment [3] was found to be 35000 nM. Moreover, the Reduction in absorbance at 518 nm (DPPH) in [5] amounted to 0.219.

For the origin of these results see ChEMBL document CHEMBL4376851 (J Med Chem, 2020).
